TNF necrop inh = inhibitors of TNF-alpha triggered necroptosis, primary screen, cell-based, Jurkat FADD-/-, single concentration. 220,000 compounds, 0.068% hits. activation (protection from cell death), % at 10 µM. Jurkat FADD-/- TNF necroptosis rescue, ATP luminescence, 24 h; 0 = TNF only, 100 = no-TNF cells;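 active = activation, meaning protection from cell death, of at least 50% relative to plate controls; inactive = activation below 50%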;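 note: necroptosis triggered by 40 ng/mL TNF-alpha added together with compound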
SDO1 yeast rescue = growth rescue of sdo1-depleted yeast, primary screen, S. cerevisiae, bone marrow failure model; S. cerevisiae sdo1-depleted JHY4D growth rescue, OD600 30 h; hits give high values; pdr5 snq2 efflux-pump mutant strain; 140,000 compounds, 0.21% hits; z-score at 10 µM;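 active = z-score above 3 at both the 24 hr and the 30 hr optical density reads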;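 note: z-score against mean and SD of all compound wells on the same plate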
Rad51 HR inh = human RAD51 strand exchange inhibitors, primary screen, biochemical, fluorescence. 200,000 compounds, 0.085% hits. inhibition, % at 10 µM. AID 1385, 2008. hRad51 DNA strand exchange, fluorescence dequenching. DNA repair protein RAD51 homolog 1 (Homo sapiens), Q06609;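 active = inhibition above 40% at the single screening dose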;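 note: 0% = DMSO control wells and 100% = blanks with heterologous ssDNA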
Target sequence (Q06609 whole entry, looked up): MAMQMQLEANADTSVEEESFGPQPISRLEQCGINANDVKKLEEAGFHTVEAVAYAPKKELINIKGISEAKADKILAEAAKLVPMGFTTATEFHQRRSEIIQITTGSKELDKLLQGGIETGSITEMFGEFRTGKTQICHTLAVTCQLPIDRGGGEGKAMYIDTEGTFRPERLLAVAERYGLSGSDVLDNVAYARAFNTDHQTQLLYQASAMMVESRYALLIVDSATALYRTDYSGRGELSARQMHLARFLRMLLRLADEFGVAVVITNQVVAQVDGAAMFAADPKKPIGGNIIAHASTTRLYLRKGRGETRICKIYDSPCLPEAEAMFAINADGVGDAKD
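Assay system: Human Rad51 nucleoprotein filaments preassembled on unlabelled ssDNA | Reagent: Donor/quencher-labelled 47-bp dsDNA substrate | Doses: One concentration, 10 µM final | Times: 37 °C 15-min filament assembly, 30-min compound preincubation, 15-min exchange | Technique: Fluorescein emission 520 nm, excitation 485 nm | Benchmarks: Plate control and blank wells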
L929 necroptosis = inhibitors of zVAD-triggered necroptosis, primary screen, L929 cells | L929 zVAD necroptosis rescue, ATP luminescence, 24 h; with zVAD 60 µM | viability rescue, % at 10 µM | 220,000 compounds, 0.38% hits | AID 1377, 2008;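 active = activation, scaled between plate controls, above about 75%, limit read from the data; inactive = activation under that limit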;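 note: 0% = zVAD with DMSO and 100% = DMSO alone without zVAD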
zVAD death conf = inhibitors of zVAD-triggered necroptosis in L929, confirmation, L929 cells, duplicate runs; shares compounds with L929 necroptosis; L929 zVAD-induced necroptosis rescue, ATP luminescence, 24 h; activation (protection from necroptosis), % at 10 µM; 760 compounds, 16% hits; AID 463117, 2010;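 active = mean protection from necroptosis of at least 50% over duplicate tests; inactive = mean protection below 50%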;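 note: 0% = cells with zVAD alone and 100% = vehicle cells without zVAD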
Active calls of the source: *; · = not tested or not shown. Compounds with a hit are over-represented: about 0.64% of the library has one in this group of screens.

SMILES	TNF necrop inh	SDO1 yeast rescue	Rad51 HR inh	L929 necroptosis	zVAD death conf
CC(C)(C)CC(=O)NCCCCCCNC(=O)CC(C)(C)C	1	-0.7	4	1	·
COc1ccc(N2C(=NC(C)=O)SC3CS(=O)(=O)CC32)cc1OC (stereo not drawn)	-3	1.9	1	0	·
O=C(Nc1ccc(Cl)c(Cl)c1)N1N=CCC1c1ccccc1 (stereo not drawn)	97*	·	6	79*	11
Cc1ccc(C(=O)NCC#N)cc1	0	·	20	0	·
CC(C)S(=O)(=O)N1CCN(c2ccnc3cc(Cl)ccc23)CC1	6	·	6	1	·
NNc1ncnc2sc3c(c12)CCC3	-2	·	-1	8	·
COc1ccc2cc(C(=O)NCc3ccccc3)c(=Nc3ccc(C(=O)O)cc3)oc2c1	2	·	12	76*	1
CC1=CC(=Nc2c(C)n(C)n(-c3ccccc3)c2=O)C=CC1=O	-16	·	9	77*	50*
Cc1ccccc1C(=O)NC(=S)Nc1ccc2[nH]c(=O)[nH]c2c1	0	·	6	76*	3
CC1(C)CC(=O)C(C2C3=C(CC(C)(C)CC3=O)Oc3ccccc32)C(=O)C1 (stereo not drawn)	2	·	8	1	·
Cc1cc(N/N=C/c2ccncc2)nc2ccccc12	50*	·	3	81*	77*
Cc1ccc(Cn2nc(C)c(NC(=O)c3nn(C)cc3Cl)c2C)cc1	1	0.79	-9	0	·
COC(C(=O)Nc1ccc(F)cc1F)c1ccccc1 (stereo not drawn)	97*	0.39	-2	83*	40
CCCc1cc(C(=O)Nc2nccs2)cs1	38	-1.6	1	99*	80*
C=CCn1c(SCC(=O)NCc2cccs2)nnc1C1CCCCC1	2	0.14	-1	1	·
COc1cc(-c2cc(=O)c3c(O)c(OC)c(OC)cc3o2)cc(OC)c1O	-16	·	7	77*	10
O=C(Nc1ccc(F)cc1)Nc1ccc(Cl)cn1	13	-1.2	5	76*	23
CC(=O)Nc1ccc(/C=N/Nc2nc3ccccc3s2)cc1	63*	·	1	82*	83*
CCOc1cc(C(=O)NCCCn2ccnc2)cc(OCC)c1OCC	2	2.3	-1	0	·
CCOC(=O)c1cccc(NC(=O)Nc2ccc(OCC)cc2)c1	-2	·	-7	76*	2
COc1cccc(C(C)N(C)Cc2nc(-c3ccoc3)oc2C)c1 (stereo not drawn)	1	·	4	-1	·
CN(C)C=NC(=O)/C(C#N)=C1\CCc2ccccc2N1	15	1.1	-11	83*	6
CCOc1ccc(C(=O)Nc2ncccc2Cl)cc1	0	·	0	10	·
O=C(CSc1nnc(-c2ccncc2)o1)N1CCCCCC1	0	·	-2	76*	0
CCOc1cc(/C=C2\SC(=O)N(c3ccc(O)cc3)C2=O)ccc1O	3	·	·	1	·
SMILES	TNF necrop inh	SDO1 yeast rescue	Rad51 HR inh	L929 necroptosis	zVAD death conf
Cc1ccc(C2CC(=O)NC(SCC(=O)Nc3nccs3)=C2C#N)cc1 (stereo not drawn)	92*	-0.72	-92	96*	85*
O=C(COc1ccccc1)Nc1ccc2c(c1)Cc1cc(NC(=O)COc3ccccc3)ccc1-2	2	0.94	-4	1	·
CCC(NC(=O)CCl)c1ccc(C)cc1 (stereo not drawn)	19	·	-103	77*	2
O=C(CN1C(=O)NC2(CCCC2)C1=O)OCc1cc(=O)n2cc(Br)ccc2n1	-1	·	-2	0	·
Cc1c(NC(=O)CCCCCN2C(=O)c3ccccc3C2=O)c(=O)n(-c2ccccc2)n1C	0	0.09	13	0	·
COc1ccc(NC(=O)Nc2nccs2)cc1	-3	0.11	0	22	·
Cc1nc(NC(=O)c2cc3c(C)nn(-c4ccccc4)c3s2)sc1C(=O)Nc1ccccc1	2	-0.46	·	0	·
Cc1ccccc1Nc1ncnc(N)n1	-1	·	-15	1	·
CC1CCc2nc(NC(=O)C3CC3)sc2C1 (stereo not drawn)	0	-0.05	17	78*	29
Cc1ccc(C(=O)Nc2cccc(C(F)(F)F)c2)cc1NC(=O)c1nccn1C	4	·	12	82*	10
Cc1cc(C)nc(NS(=O)(=O)c2ccc(N/C=C/C(=O)c3ccc(Cl)c(Cl)c3)cc2)n1	2	-0.51	-7	1	·
CC1=CC(=Nc2c(C)n(C)n(-c3ccccc3)c2=O)C=C(C)C1=O	-5	0.17	0	58	·
C=CCOc1ccc(/C=C/C(C)=N\O)cc1	1	-1.4	6	79*	10
O=C(CSc1nnc(COc2ccccc2)n1-c1ccccc1)c1cccs1	1	-0.45	-6	-1	·
COc1ccc(/C=N/Nc2ccccn2)cc1OC	53*	·	-7	88*	89*
COc1ccccc1-n1c(N)c(C(=O)NCC2CCCO2)c2nc3ccccc3nc21 (stereo not drawn)	1	-0.21	-1	66	·
CCc1cccc2c(C(=O)COC(=O)c3ccc(O)cc3)c[nH]c12	7	-0.1	-2	77*	74*
Cc1ccc(C)c(NC(=O)c2cc3ccccn3n2)c1	-1	0.09	7	0	·
Cc1ccc(NC(=O)C(OC(=O)c2ccc(C=O)cc2)c2ccccc2)cc1Cl (stereo not drawn)	3	-0.17	1	83*	19
O=C(NNC(=O)c1ccc(NC(=O)c2ccccc2)cc1)Nc1ccccc1	2	·	2	76*	37
CN(CC1CCCO1)S(=O)(=O)c1ccc(C(=O)Nc2nccs2)cc1 (stereo not drawn)	61*	·	·	87*	103*
COC(C(=O)Nc1cc([N+](=O)[O-])ccc1C)c1ccccc1 (stereo not drawn)	4	·	·	0	·
CNc1ncc(C(=O)c2ccc(Br)cc2)s1	6	·	7	83*	1
Cc1ccnc2nc(C(=O)OCCOc3ccc(F)cc3)nn12	2	·	2	2	·
CC(=O)c1c(C)[nH]c(C(=O)Nc2ccc(Cl)c(S(=O)(=O)N(C)C)c2)c1C	-2	·	-16	66	·
SMILES	TNF necrop inh	SDO1 yeast rescue	Rad51 HR inh	L929 necroptosis	zVAD death conf
COc1ccc(NC(=O)Nc2ccccn2)cc1OC	8	·	·	76*	35
Cc1noc(C)c1COc1cccc(C(=O)Nc2ccc(C#N)cc2)c1	-3	-0.75	-3	1	·
CCCCc1[nH]c(=O)c(C#N)c2c1CSC(C)(C)C2	-2	-0.16	-4	75*	34
O=c1[nH][nH]cc1C=Nc1ccccc1O	8	-1.4	-2	75*	13
COC(C(=O)NC1CC1)c1ccccc1 (stereo not drawn)	31	1.5	·	1	·
O=C(Nc1nccs1)c1ccc(S(=O)(=O)N2CCOCC2)cc1	44	·	-4	82*	68*
NC(=S)NC(=O)/C=C/c1ccccc1	19	·	41*	83*	1
CC(=O)c1c(C)[nH]c(C(=O)OCC(=O)Nc2ccc(Cl)c(S(=O)(=O)N(C)C)c2)c1C	-7	·	-5	80*	3

Compound activity as filed in PubChem.
